Published values gathered from unrelated publications.
Protocols differ between the studies behind these lines.

SMILES	test	system	setting	endpoint	result
Cc1cc(S(=O)(=O)NC2CC(N3CC[C@@H](OC4CN(c5cccc6c5n(C)c(=O)n6C5CCC(=O)NC5=O)C4)[C@H](F)C3)C2)ccc1Nc1ncc(C(F)(F)F)c(N2CCC[C@](C)(O)C2)n1 (stereo partly drawn)	metabolic stability	human, liver microsomes	1 µM	scaled CLint	28 mL/min/kg
N[C@@H](COCC(=O)N1CCC[C@H](C(=O)NCc2nc(-c3ccc(C(F)(F)F)cc3)cs2)C1)c1ccccc1	metabolic stability	human, liver microsomes	0.5 µM	microsomal CLint	65 µL/min/mg
O=c1c2ccc(Oc3ccc(OC(F)(F)F)cc3)cc2[nH]c2cc(F)c(Cl)cc12	metabolic stability	human, liver microsomes	1 µM, pH 7.4	microsomal CLint	2.59 µL/min/mg
CC1(C(F)(F)F)NC(=O)N(c2ccc(F)c(C(F)(F)F)c2)C1=O (stereo not drawn)	HPLC		pH 7.4	chromatographic logD	3.5
Clc1ccc(Nc2ncnc3ccc(-c4cccc(N5CCOCC5)c4)cc23)cc1Cl	shake flask	aqueous buffer	pH 7.4	logD	> 4.2
CCOCC(=O)N1CC[C@@H](C)[C@H](C(=O)NCc2nc(-c3ccc(C)nc3)cs2)C1 (racemic)	metabolic stability	human, liver microsomes	0.5 µM	microsomal CLint	6.9 µL/min/mg
Cc1cc(S(=O)(=O)N[C@H]2CC[C@H](CN3CCN(c4ccc(C5CCC(=O)NC5=O)c(Cl)c4)CC3)CC2)ccc1Nc1ncc(C(F)(F)F)c(N2CCC[C@](C)(O)C2)n1 (stereo partly drawn)	metabolic stability	human, liver microsomes	1 µM	scaled CLint	20 mL/min/kg
O=C1NC(CF)(CF)C(=O)N1c1ccc(F)c(C(F)(F)F)c1	HPLC		pH 7.4	chromatographic logD	3
CC(C)n1c(C2CCNCC2)nc2c([N+](=O)[O-])c(Br)c(Br)cc21		human, urine	oral, 50 mg, single dose	renal clearance	14.5 mL/min
C[C@]1(O)CCCN(c2nc(Nc3ccc(S(=O)(=O)N[C@H]4CC[C@H](CN5CCN(c6ccc(C7CCC(=O)NC7=O)c(F)c6)CC5)CC4)cc3F)ncc2C(F)(F)F)C1 (stereo partly drawn)	metabolic stability	rat, liver microsomes	1 µM	scaled CLint	< 21 mL/min/kg
CC1(C)NC(=O)N(c2ccc(F)c(CC(F)(F)F)c2)C1=O	HPLC		pH 7.4	chromatographic logD	2.7
c1coc(Nc2ncnc3ccc(-c4cncc(N5CCOCC5)n4)cc23)n1	shake flask	aqueous buffer	pH 7.4	logD	3.5
CC(C)(N)COCC(=O)N1CCC[C@H](C(=O)NCc2nc(-c3ccc(C(F)(F)F)cc3)cs2)C1	metabolic stability	human, liver microsomes	0.5 µM	scaled CLint	< 4 mL/min/kg
CC1(C(F)F)NC(=O)N(c2ccc(F)c(C(F)(F)F)c2)C1=O (stereo not drawn)	HPLC		pH 7.4	chromatographic logD	3.2
CCONC(=O)N1CCC[C@H](C(=O)N[C@@H](C)c2nc(-c3ccc(C#N)cc3)cs2)C1	metabolic stability	male Sprague-Dawley rat, liver microsomes	0.5 µM	microsomal CLint	36 µL/min/mg
Cc1cc(N2C(=O)NC(C)(C)C2=O)cc(C(F)(F)F)n1	HPLC		pH 7.4	chromatographic logD	2.2
c1cc(-c2ccc3ncnc(NC4CCOCC4)c3c2)cc(N2CCOCC2)c1	shake flask	aqueous buffer	pH 7.4	logD	3.3

SMILES	test	system	setting	endpoint	result
CN1CCC(Oc2ccc3c(=O)c4c(F)cc(Cl)cc4[nH]c3c2)CC1	metabolic stability	human, liver microsomes	1 µM, pH 7.4	microsomal CLint	24.9 µL/min/mg
Cc1cc(S(=O)(=O)N[C@]2(C)C[C@H](N3CCN(CC4CCN(c5ccc6c(c5F)n(C)c(=O)n6C5CCC(=O)NC5=O)CC4)CC3)C2)ccc1Nc1ncc(C(F)(F)F)c(N2CCC[C@](C)(O)C2)n1 (stereo partly drawn)	metabolic stability	rat, liver microsomes	1 µM	scaled CLint	< 21 mL/min/kg
CCC(F)(F)c1cc(N2C(=O)NC(C)(C)C2=O)ccc1F	HPLC		pH 7.4	chromatographic logD	2.9
O=c1c2c([nH]c3cc(OC(F)(F)F)ccc13)CCCC2	metabolic stability	human, liver microsomes	1 µM, pH 7.4	microsomal CLint	173 µL/min/mg
CC1(C)NC(=O)N(c2ccc3c(c2)OC(F)(F)O3)C1=O	HPLC		pH 7.4	chromatographic logD	2.5
c1ccc(Oc2ccc(Nc3c4c(nc5ccccc35)CCC4)cc2)cc1	HPLC		pH 7.4	chromatographic logD	> 5.3
FC(F)(F)c1cc(Nc2ncnc3ccc(-c4cccc(N5CCOCC5)c4)cc23)ccc1Cl	shake flask	aqueous buffer	pH 7.4	logD	> 4.1
CC1(C)NC(=O)N(c2cccc(C(F)(F)F)n2)C1=O	HPLC		pH 7.4	chromatographic logD	1.6
CCOCC(=O)N1CCC[C@H](C(=O)NCc2nc(-c3ccc(C#N)nc3)cs2)C1	metabolic stability	male Sprague-Dawley rat, liver microsomes	0.5 µM	microsomal CLint	11 µL/min/mg
COc1ccc2c(c1)CN(C(=O)CCN1CCC(Cc3ccccc3)CC1)CC[S@@+]2[O-]		male human, plasma	intravenous, 0.6 mg/kg, healthy volunteers	clearance	175 mL/min
CCONC(=O)N1CCC[C@H](C(=O)NCc2nc(-c3ccc(C#N)cc3)cs2)C1	metabolic stability	human, liver microsomes	0.5 µM	microsomal CLint	9 µL/min/mg
CNS(=O)(=O)c1ccc(Nc2ncc(C(F)(F)F)c(N3CCC(C)(O)CC3)n2)c(C)c1	metabolic stability	rat, liver microsomes	1 µM	scaled CLint	38 mL/min/kg
COCC(=O)N1CCC[C@H](C(=O)NCc2nc(-c3ccc(C#N)cc3)cs2)C1	metabolic stability	male Sprague-Dawley rat, liver microsomes	0.5 µM	scaled CLint	30 mL/min/kg
Cc1cc(S(=O)(=O)NC2CC(N3CCN(CC4CCN(c5ccc6c(c5F)n(C)c(=O)n6C5CCC(=O)NC5=O)CC4)CC3)C2)ccc1Nc1ncc(C(F)(F)F)c(N2CCCC(C)(O)C2)n1 (stereo not drawn)	metabolic stability	human, liver microsomes	1 µM	scaled CLint	22 mL/min/kg
COCC(=O)N1CCC[C@H](C(=O)NCc2nc(-c3ccccc3)cs2)C1	metabolic stability	male Sprague-Dawley rat, hepatocytes	0.5 µM	scaled CLint	32 mL/min/kg
Cc1cc(S(=O)(=O)NC2CC(N3CCN(CC4CCN(c5ccc(NC6CCC(=O)NC6=O)cc5C)CC4)CC3)C2)ccc1Nc1ncc(C(F)(F)F)c(N2CCC[C@](C)(O)C2)n1 (stereo partly drawn)	metabolic stability	rat, liver microsomes	1 µM	scaled CLint	< 21 mL/min/kg
